Source: PubChem BioAssay (several laboratories)
Compounds with a hit are over-represented: about 1.3% of the library has one in this group of screens.
GSK3 alpha inh – blockers of GSK3A enzyme activity – biochemical, luminescence, cell-free homogeneous, HTS, primary screen. 320,000 tested, 0.1% active. inhibition, % at 10 µM. Glycogen synthase kinase-3 alpha (Homo sapiens), P49840. GSK-3 alpha kinase, ADP-Glo luminescence, 60 min;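 active means more than half of replicates show inhibition above 20%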;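 further: GST-tagged GSK-3 alpha with peptide substrate and 25 µM ATP; 0% = DMSO neutral wells and 100% = GW8510 positive control wells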
GSK3B inh – human GSK3beta kinase inhibitors, primary screen, biochemical, cell-free homogeneous, HTS; GST-GSK3beta kinase, ADP-Glo luminescence, 60 min; active compounds read low; AID 2097, 2009; activity score (negative = inhibition), % at 10 µM; 300,000 tested, 0.038% active;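 active means more than half of replicate wells score below -50%, meaning over 50% inhibition versus plate controls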;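 further: 0% = median DMSO wells and -100% = median GW8510 positive control wells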
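Assay system: GST-tagged human GSK3beta kinase, cell-free; Input: 1.6 ng GSK3beta; Medium: Tris/MgCl2 kinase buffer; Timing: 60 min enzyme reaction, room temperature; Signal: ADP-Glo luminescence quantifying ADP generated by kinase; Evaluation: score relative to plate controls; Benchmarks: DMSO neutral wells and GW8510 at 20 µM as positive.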
H9c2 TAG inh – inhibitors of triacylglycerol accumulation, primary screen, cell-based, uHTS, fluorescence, H9c2; inhibition, % at 12.5 µM; H9c2 cells, Nile Red lipid (TAG) fluorescence; cells loaded with 200 µM oleic acid; 230,000 tested, 0.66% active; AID 651582, 2012;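 active means pattern-corrected inhibition of lipid staining of at least 50% with the nuclear-stain viability signal not falling by more than 50%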;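 further: 0% = DMSO wells and 100% = triacsin C control wells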
Lipid droplet – inhibitors of hepatocyte lipid droplet formation, primary screen, imaging, high-throughput imaging, BODIPY stain. AML12 mouse hepatocytes, oleate lipid droplets. inhibition, % at 6.5 µM. 240,000 tested, 0.4% active;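 active means lipid droplet intensity inhibited by at least 50%, with more than 500 cells counted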
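Technique: fluorescence imaging, 20x objective, two fields per well / Assay system: AML12 hepatocytes (mouse) / Measure: % inhibition of lipid droplet signal / Doses: 6.5 µM single-point dosing / Incubation: overnight exposure / Reagent: 100 µM oleic acid challenge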
LANA-H2A inh – blockers of LANA interaction with H2A/H2B – biochemical, FP readout, HTS, primary screen; 320,000 tested, 0.6% active; inhibition, % (no concentration beside the values); Protein LANA1 (Human herpesvirus 8 type P (isolate GK18)), Q9QR71; AID 2629, 2010; cell-free LANA-H2A/H2B peptide, fluorescence polarization; in the data active means inhibition mostly above about 10%, no sharp cut-off; inactive means mostly below about 6.7%
STK33 inh – inhibitors of purified STK33 kinase, primary screen, biochemical, ADP-Glo luminescence, homogeneous, cell-free. inhibition, % at 10 µM. MBP phosphorylation. 320,000 tested, 0.073% active. Serine/threonine-protein kinase 33 (Homo sapiens), Q9BYT3;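 active means inhibition at or above 25%, using the most active replicate where run in duplicate; inactive means inhibition below 25%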
Target sequence (Q9BYT3 whole entry, looked up): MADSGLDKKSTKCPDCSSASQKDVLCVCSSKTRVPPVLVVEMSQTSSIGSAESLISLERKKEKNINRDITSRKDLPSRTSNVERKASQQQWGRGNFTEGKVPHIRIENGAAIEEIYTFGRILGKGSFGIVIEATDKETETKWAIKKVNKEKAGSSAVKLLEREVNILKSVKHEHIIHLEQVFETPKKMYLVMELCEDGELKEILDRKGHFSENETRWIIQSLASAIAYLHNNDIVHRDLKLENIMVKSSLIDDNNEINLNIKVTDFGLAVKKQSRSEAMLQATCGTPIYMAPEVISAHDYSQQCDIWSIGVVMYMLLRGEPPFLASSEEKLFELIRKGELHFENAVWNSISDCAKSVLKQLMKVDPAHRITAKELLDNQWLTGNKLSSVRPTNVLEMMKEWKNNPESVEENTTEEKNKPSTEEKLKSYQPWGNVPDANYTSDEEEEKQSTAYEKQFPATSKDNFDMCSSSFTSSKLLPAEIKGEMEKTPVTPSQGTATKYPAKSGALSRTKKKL
TAG conf – triacylglycerol accumulation inhibitors, retest, confirmation, cell-based, single concentration, Nile Red fluorescence, H9c2. shares compounds with H9c2 TAG inh. inhibition, % at 12.5 µM. 990 tested, 71% active. AID 651629, 2012. H9c2 lipid accumulation; cells loaded with 200 µM oleic acid;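 active means mean inhibition across replicates of 40% or more; inactive means mean inhibition below 40%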;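 further: plate controls were DMSO only wells for no effect and Triacsin C treated wells for full effect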
The depositor's hits bear a star; u = inconclusive; x = no result given.

SMILES	GSK3 alpha inh	GSK3B inh	H9c2 TAG inh	Lipid droplet	LANA-H2A inh	STK33 inh	TAG conf
CCCCCc1ccc(-c2cn(Cc3ccc(C(=O)c4ccccc4)cc3)nn2)cc1	-3.5	2.8	60.8*	35.3	1.0	-0.5	51.0*
CN(C)CCCN1c2ccccc2Sc2ccccc21	-0.9	-2.0	60.5*	-20.3	6.6	0.0	47.0*
CCOC(=O)c1cc(-c2ccccc2)sc1NC(=O)C(C)N1C(=O)NC(C)(c2ccc(Cl)cc2)C1=O (centres undefined)	0.7	2.2	75.6*	15.5	2.1	-0.8	76.4*
CCOC(=O)c1cc(-c2ccccc2)sc1NC(=S)Nc1cccc(C)n1	-0.6	4.3	69.0*	x	-4.2	-3.2	56.3*
Nc1ccc2ccccc2c1N=Nc1ccccc1	x	x	56.5*	x	x	x	52.8*
Cc1ccc(-c2noc(COC(=O)c3ccco3)n2)cc1	6.8	x	-8.8	x	5.2	-0.2	x
Cc1ccc(NC(=O)CNC(=O)CC23CC4CC(CC(C4)C2)C3)c(O)c1	x	4.5	24.3	x	x	x	x
COc1ccc(-c2sc3cc4c(cc3c2C#Cc2ccc(N)cc2)OCO4)cc1	-0.7	x	55.4*	x	0.7	0.0	58.5*
COc1ccc(S(=O)(=O)N2c3cc(Cl)ccc3Oc3nc4ccccc4nc32)cc1	5.0	1.1	52.0*	u	4.6	-0.2	28.5
COC(=O)c1noc(-c2ccc(OC)cc2)n1	-0.6	0.1	7.6	-17.5	-2.1	7.4	x
O=C(Nc1ccc(Cl)c(S(=O)(=O)N2CCOCC2)c1)c1ccc(Cl)nc1	x	x	8.9	x	x	x	x
CCCCCc1cc(=O)oc2c(C(CCN3CCCC3)c3cc(OC)c(OC)c(OC)c3)c(OC)cc(OC)c12 (centres undefined)	x	0.3	94.4*	21.5	-0.7	0.1	76.7*
CN(C)c1ccc(S(=O)(=O)NCC(=O)NCc2ccccc2)cc1[N+](=O)[O-]	0.6	0.3	x	x	-2.0	-1.0	x
O=C(Nc1cccc(C(F)(F)F)c1)c1cccc2c(-c3cccnc3)coc12	x	x	20.0	x	x	x	x
COc1ccc(OC)c(NC(=O)Nc2cccc3ccccc23)c1	-2.5	-1.2	x	36.8	-3.3	-0.2	x
C=CCn1cnc2c(c1=O)c1nc3ccccc3nc1n2/N=C/c1cc(OC)c(OC)c(OC)c1	28.9	-5.8	78.6*	x	3.4	-0.5	37.5
Cn1nnc2c[n+](CC(=O)c3ccc(Cl)cc3)cc(Br)c21	-3.5	-1.4	58.9*	-2.3	-0.6	0.5	68.7*
COc1cccc(NC(=O)CCCCCN2C(=O)[C@@H]3Cc4ccccc4CN3C2=O)c1	-4.2	1.1	x	0.7	-1.0	-1.6	x
COc1ccc(N(C(=O)Cn2cnc3ccccc32)C(C(=O)NC2CCCCC2)c2ccccc2)cc1 (centres undefined)	1.5	-0.5	x	14.5	-1.5	0.2	x
C/C(=N\Nc1nc2ccccc2s1)c1cccs1	0.4	2.1	x	5.6	-1.2	1.8	x
Cn1nnc2c[n+](CC(=O)c3ccc4ccccc4c3)cc(Br)c21	-3.3	-2.3	6.5	-13.5	-0.7	-0.2	x
O=C(CCCN1C(=O)c2cccc3cccc(c23)C1=O)N1CCN(c2ccccc2O)CC1	-1.6	-1.3	x	-24.0	0.4	-1.8	x
CCCCNC(=O)C(=O)Nc1ccc2c(c1)N(S(=O)(=O)c1cccs1)CCC2	x	x	60.3*	x	x	x	54.0*
COc1ccc(CC(N)c2csc(NC(=O)c3cccc(OC(F)(F)F)c3)n2)cc1 (centres undefined)	x	x	51.5*	x	x	x	34.3
Cn1c(SCc2ccon2)nc2ccccc2c1=O	-3.0	1.1	x	0.8	0.0	0.5	x
SMILES	GSK3 alpha inh	GSK3B inh	H9c2 TAG inh	Lipid droplet	LANA-H2A inh	STK33 inh	TAG conf
CSc1nc(NCCN(C)C)c2sc3nc(-c4ccco4)c4c(c3c2n1)CCC4	x	x	51.0*	x	x	x	37.1
O=C(CCCN1C(=O)c2ccccc2C1=O)Nc1ccccc1C(=O)N1CCOCC1	-3.8	-9.7	-14.6	x	-0.8	0.1	x
Cc1ccsc1C(=O)Nc1cccc(S(=O)(=O)N(C)C)c1	-2.1	3.8	x	-2.0	2.2	0.1	x
O=C(COC(=O)c1cncc(Br)c1)Nc1nnc(-c2ccccc2)o1	-6.5	3.7	6.5	-26.9	4.7	0.2	x
COc1ccc(N2CCN(C(=O)C3CCN(S(=O)(=O)c4cccs4)CC3)CC2)cc1	-0.4	1.2	8.8	3.3	-2.6	-1.6	x
Cc1cc(NC(=O)CC2CCCC2)n(-c2nc3ccccc3[nH]2)n1	2.9	0.4	58.9*	x	0.6	-1.2	54.0*
CSc1ccc(C2=C/C(=C3/SC(=S)NC3=O)c3ccccc3O2)cc1	x	x	59.3*	x	x	x	58.1*
COc1cc(NC(=O)c2ccc(F)cc2)c(OC)cc1NC(=O)CN1CCCCC1	-2.2	0.9	x	-15.1	1.0	-0.5	x
C[C@]12c3[nH]c4ccccc4c3CCN1C(=O)C(CC(=O)NCc1cccc(C(F)(F)F)c1)C[C@@H]2C(=O)N1CCCCC1 (some centres undefined)	-1.3	x	37.9	x	-1.7	-0.9	x
O=C(/C=C/c1ccco1)c1cccc([N+](=O)[O-])c1	x	x	3.7	x	x	x	x
Cc1cccc(Nc2ncnc(N)c2[N+](=O)[O-])n1	12.6	-5.8	2.7	1.7	1.7	3.4	x
CCOc1cc(CNn2cnnc2)ccc1OCC(=O)NC1CCCCC1	0.1	2.6	x	-7.2	0.3	-0.8	x
Cc1cccc2sc(NC(=O)C3CCCN(S(=O)(=O)c4cccc5nonc45)C3)nc12 (centres undefined)	0.3	-1.0	53.7*	5.5	2.6	-1.0	74.2*
COc1ccc(-c2csc(NC(=O)c3c(OC)cccc3OC)n2)cc1	-1.0	-2.3	x	-6.3	-1.0	-1.6	x
CCCCCC(=O)Nc1nc(C)c(-c2csc(Nc3cc(OC)ccc3OC)n2)s1	-1.9	-0.9	59.1*	x	0.2	-2.7	74.7*
COc1cc(CNC(=O)Nc2nc(C(N)Cc3ccc(Cl)cc3)cs2)cc(OC)c1OC (centres undefined)	x	x	66.8*	x	x	x	93.5*
